Test results: ChEMBL document CHEMBL4673366, “Cyclic Phosphopantothenic Acid Prodrugs for Treatment of Pantothenate Kinase-Associated Neurodegeneration” (J Med Chem, 2020)

Assays:
[1] = Stability of compound in human whole blood assessed as half life; format: ADME, tissue-based
[2] = Increase in free coenzyme A level in C57BL6 mouse brain at 500 mg/kg, po administered as single dose measured after 1 hr UPLC quadrupole-time-of-flight mass spectrometry (Rvb =0%); format: functional
Summary of the method: (§1)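 C57BL6 mice, three per time point, received one oral 500 mg/kg dose of isotopically labeled prodrug, and brains were taken at 0, 1, 6 and 24 h. Brains were homogenized in water (3 mL/g), protein was precipitated with MeOH, and dried supernatant was reconstituted in 10 mM ammonium acetate (pH ~5). Analysis was UPLC-QTOF MS in positive ESI, scoring labeled CoA (+6, +4 amu) as a share of free CoA.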

[3] = Increase in free coenzyme A level in C57BL6 mouse brain at 500 mg/kg, po administered as single dose measured after 6 hrs UPLC quadrupole-time-of-flight mass spectrometry (Rvb =0%); format: functional; summary of the method: as §1
[4] = Increase in free coenzyme A level in C57BL6 mouse brain at 500 mg/kg, po administered as single dose measured after 24 hrs UPLC quadrupole-time-of-flight mass spectrometry (Rvb =0%); format: functional; summary of the method: as §1
[5] = Induction of Coenzyme A regeneration in human IMR-32 PANK2 knockdown cells at 50 uM for 24 hrs by HPLC analysis relative to control; format: functional
Summary of the method: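 PANK2-knockout neuroblastoma cells were grown in MEM with 10% FBS and 1 µg/mL puromycin and seeded at 0.2×10⁶ cells/well. After 72 h, they were dosed at 50 µM in DMSO (final 0.1%) at 37 °C. Washed, frozen pellets were reconstituted in ammonium acetate (pH 5.1) with internal standard, and free CoA was measured by LC-MS/MS. Intracellular volume was taken as 2 µL/10⁶ cells; results are fold over vehicle-treated cells.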

[6] = Apparent permeability in porcine brain endothelial cells; format: ADME, cell-based, Sus scrofa, Endothelial cell; conditions: pig
[7] = Stability of compound in human hepatocytes assessed as half life; format: ADME, cell-based, Hepatocyte
[8] = Stability of compound in human plasma assessed as half life; format: ADME, cell-free

| Compound | half-life [1] [min] | fold change (FC) [5] | further results |
| --- | --- | --- | --- |
| COC(=O)CCNC(=O)[C@@H]1O[P@](=O)(OCOC(=O)c2ocnc2C)OCC1(C)C | 16.2 |  |  |
| CO[13C](=O)[13CH2][13CH2][15NH]C(=O)[C@@H]1OP(=O)(OCOC(=O)C(C)(C)C)OCC1(C)C (stereo partly specified) |  |  | Activity [2]: 0%; Activity [3]: 2.7%; Activity [4]: 12.9% |
| CCCC(=O)OCOP1(=O)OCC(C)(C)[C@H](C(=O)NCCC(=O)OC)O1 (mixture of isomers) |  | 84 |  |
| COC(=O)CCNC(=O)[C@@H]1OP(=O)(OCOC(=O)C2(C(N)=O)CC2)OCC1(C)C (mixture of isomers) |  | 12 |  |
| CCc1cc(C(=O)OCOP2(=O)OCC(C)(C)[C@H](C(=O)NCCC(=O)OC)O2)n(C)n1 (mixture of isomers) |  | 130 |  |
| COC(=O)CCNC(=O)[C@@H]1OP(=O)(OCOC(=O)c2cnccn2)OCC1(C)C (mixture of isomers) |  | 77 |  |
| COC(=O)CCNC(=O)[C@@H]1OP(=O)(OCOC(=O)c2scnc2C)OCC1(C)C (mixture of isomers) |  | 44 |  |
| CC(C)(C)C(=O)OCO[P@@]1(=O)OCC(C)(C)[C@H](C(=O)NCCC(=O)OCCc2ccccn2)O1 | < 9.6 | 100 |  |
| COC(=O)CCNC(=O)[C@@H]1O[P@@](=O)(OCOC(=O)c2cc(C)nn2C)OCC1(C)C (relative stereo) | > 60 |  |  |
| COC(=O)CCNC(=O)[C@@H]1OP(=O)(OCOC(=O)C(C)C)OCC1(C)C (mixture of isomers) |  | 92 |  |
| COC(=O)CCNC(=O)[C@@H]1O[P@](=O)(OCOC(=O)c2scnc2C(C)(C)C)OCC1(C)C (relative stereo) | 26.4 |  |  |
| COC(=O)CCNC(=O)[C@@H]1OP(=O)(OCOC(=O)c2ccccc2)OCC1(C)C (mixture of isomers) |  | 278 |  |
| CC(C)(C)C(=O)OCO[P@@]1(=O)OCC(C)(C)[C@H](C(=O)NCCC(=O)O)O1 | > 60 | 4 |  |
| COC(=O)CCNC(=O)[C@@H]1O[P@@](=O)(Oc2ccc(F)cc2)OCC1(C)C |  | 2 |  |
| COC(=O)CCNC(=O)[C@@H]1O[P@](=O)(OCOC(=O)c2cc(C)nn2C)OCC1(C)C (relative stereo) | < 9.6 |  |  |
| CC(C)(C)C(=O)OCO[P@@]1(=O)OCC(C)(C)[C@H](C(=O)NCCC(=O)OCCS(C)(=O)=O)O1 | < 9.6 | 121 |  |
| COC(=O)CCNC(=O)[C@@H]1OP(=O)(OCOC(=O)c2cncs2)OCC1(C)C (mixture of isomers) |  | 88 |  |
| COC(=O)CCNC(=O)[C@@H]1O[P@@](=O)(OCOC(=O)c2cc(C(C)(C)C)n[nH]2)OCC1(C)C | > 60 | 101 | Papp [6]: 5.3 ×10⁻⁶ cm/s; half-life [7]: 30 min |
| COC(=O)CCNC(=O)[C@@H]1O[P@](=O)(OCOC(=O)c2ccnn2C)OCC1(C)C | < 9.6 |  |  |

| Compound | half-life [1] [min] | fold change (FC) [5] | further results |
| --- | --- | --- | --- |
| COC(=O)CCNC(=O)[C@@H]1OP(=O)(Oc2ccc(F)cc2)OCC1(C)C (mixture of isomers) | > 60 |  |  |
| COC(=O)CCNC(=O)[C@@H]1O[P@](=O)(Oc2ccc(C#N)cc2)OCC1(C)C | 27.6 | 7 |  |
| COC(=O)CCNC(=O)[C@@H]1O[P@@](=O)(OCOC(=O)c2cncs2)OCC1(C)C (relative stereo) |  |  | half-life [8]: < 9.6 min |
| COC(=O)CCNC(=O)[C@@H]1O[P@@](=O)(OCOC(=O)C(C)(C)C)OCC1(C)C |  | 198 |  |
| COC(=O)CCNC(=O)[C@@H]1O[P@](=O)(Oc2ccc(C(F)(F)F)cc2)OCC1(C)C | > 60 | 102 |  |
| COC(=O)CCNC(=O)[C@@H]1OP(=O)(OCOC(=O)c2ocnc2C)OCC1(C)C (mixture of isomers) |  | 39 |  |
| COC(=O)CCNC(=O)[C@@H]1O[P@](=O)(OCOC(=O)c2cc(C(C)(C)C)n[nH]2)OCC1(C)C (relative stereo) | < 9.6 |  |  |
| COC(=O)CCNC(=O)[C@@H]1O[P@](=O)(OCOC(=O)c2cncs2)OCC1(C)C (relative stereo) |  |  | half-life [8]: < 9.6 min |
| COC(=O)CCNC(=O)[C@@H]1O[P@@](=O)(OCOC(=O)c2ocnc2C)OCC1(C)C (relative stereo) | 31.2 |  |  |
| COC(=O)CCNC(=O)[C@@H]1OP(=O)(OCOC(=O)c2cc(C(C)(C)C)n[nH]2)OCC1(C)C (mixture of isomers) |  | 85 |  |
| COC(=O)CCNC(=O)[C@@H]1O[P@](=O)(OCOC(=O)C(C)(C)C)OCC1(C)C |  | 106 |  |
| COC(=O)CCNC(=O)C1OP(=O)(Oc2ccc(F)cc2)OCC1(C)C (mixture of isomers) | > 60 |  |  |
| COC(=O)CCNC(=O)[C@@H]1O[P@@](=O)(OCOC(=O)c2ccnn2C)OCC1(C)C (relative stereo) | > 60 |  |  |
| COC(=O)CCNC(=O)[C@@H]1OP(=O)(OCOC(=O)c2cc(C)nn2C)OCC1(C)C (mixture of isomers) |  | 42 |  |
| CC(C)(C)C(=O)OCO[P@@]1(=O)OCC(C)(C)[C@H](C(=O)NCCC(=O)OCc2cncs2)O1 | < 9.6 | 133 |  |
| COC(=O)CCNC(=O)[C@@H]1OP(=O)(OCOC(=O)OC(C)C)OCC1(C)C (mixture of isomers) |  | 199 |  |
| COC(=O)CCNC(=O)[C@@H]1O[P@](=O)(OCOC(=O)c2ccns2)OCC1(C)C (relative stereo) | < 9.6 |  |  |
| CCc1cc(C(=O)OCO[P@]2(=O)OCC(C)(C)[C@H](C(=O)NCCC(=O)OC)O2)n(C)n1 (relative stereo) | < 9.6 |  |  |
| COC(=O)CCNC(=O)[C@@H]1OP(=O)(OCOC(=O)c2ccnn2C)OCC1(C)C (mixture of isomers) |  | 58 |  |

| Compound | half-life [1] [min] | fold change (FC) [5] | further results |
| --- | --- | --- | --- |
| COC(=O)CCNC(=O)[C@@H]1O[P@](=O)(Oc2ccc(C[C@H](N)C(=O)OC)cc2)OCC1(C)C | 30 | 81 |  |
| CCOC(=O)CCNC(=O)[C@@H]1O[P@@](=O)(OCOC(=O)C(C)(C)C)OCC1(C)C | 16.8 | 85 |  |
| COC(=O)CCNC(=O)[C@@H]1O[P@@](=O)(OCOC(=O)c2scnc2C(C)(C)C)OCC1(C)C (relative stereo) | > 60 |  |  |
| COC(=O)CCNC(=O)[C@@H]1O[P@](=O)(Oc2ccccc2C(=O)OC)OCC1(C)C |  | 4 |  |
| CCc1cc(C(=O)OCO[P@@]2(=O)OCC(C)(C)[C@H](C(=O)NCCC(=O)OC)O2)n(C)n1 | ≥ 58.2 | 14 | Papp [6]: 11.8 ×10⁻⁶ cm/s; half-life [7]: 18 min |
| CC(C)(C)OC(=O)CCNC(=O)[C@@H]1OP(=O)(OCOC(=O)C(C)(C)C)OCC1(C)C (mixture of isomers) | > 60 | 2 |  |
| COC(=O)CCNC(=O)[C@@H]1O[P@@](=O)(OC(C)OC(=O)C(C)(C)C)OCC1(C)C (stereo partly specified) |  | 3 |  |
| COC(=O)CCNC(=O)[C@@H]1O[P@@](=O)(OCOC(=O)c2scnc2C)OCC1(C)C | > 60 | 40 | Papp [6]: 5.1 ×10⁻⁶ cm/s; half-life [7]: 30 min |
| CCC(CC)C(=O)OCOP1(=O)OCC(C)(C)[C@H](C(=O)NCCC(=O)OC)O1 (mixture of isomers) |  | 369 |  |
| COC(=O)CCNC(=O)[C@@H]1OP(=O)(OCOC(=O)c2scnc2C(C)(C)C)OCC1(C)C (mixture of isomers) |  | 3 |  |
| COC(=O)CCNC(=O)[C@@H]1O[P@](=O)(OCOC(=O)c2scnc2C)OCC1(C)C (relative stereo) | < 9.6 |  |  |
| COC(=O)CCNC(=O)[C@@H]1O[P@](=O)(Oc2ccc(S(F)(F)(F)(F)F)cc2)OCC1(C)C | 30 | 34 |  |
| COC(=O)CCNC(=O)[C@@H]1O[P@@](=O)(OCOC(=O)c2ccns2)OCC1(C)C (relative stereo) | < 9.6 |  |  |
| COC(=O)CCNC(=O)[C@@H]1OP(=O)(OCOC(=O)c2ccncc2)OCC1(C)C (mixture of isomers) |  | 35 |  |
| COC(=O)CCNC(=O)[C@@H]1OP(=O)(OCOC(=O)c2ccns2)OCC1(C)C (mixture of isomers) |  | 37 |  |
| CO[13C](=O)[13CH2][13CH2][15NH]C(=O)[C@@H]1OP(=[18O])(OCOC(=O)C(C)(C)C)OCC1(C)C (stereo partly specified) |  |  | Activity [2]: 0%; Activity [3]: 5.3%; Activity [4]: 2.1% |
| COC(=O)CCNC(=O)[C@@H]1O[P@](=O)(Oc2ccc(F)cc2)OCC1(C)C |  | 87 | Papp [6]: 16 ×10⁻⁶ cm/s |
| CC(C)(C)C(=O)OCO[P@@]1(=O)OCC(C)(C)[C@H](C(=O)NCCC(=O)OC2CCN(Cc3ccccc3)C2)O1 (stereo partly specified) | 11.4 | 207 |  |
